Compound activity as filed in PubChem.
Hits are enriched below; roughly 2.9% of the tested compounds scored in any of these assays.
VIM-2 inh – inhibitors of Pseudomonas aeruginosa VIM-2 metallo-beta-lactamase. inhibition, % at 5.6 µM. actives 0.89% (n = 290,000). purified VIM-2, nitrocefin hydrolysis, epi-absorbance fluorescence;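 active = inhibition above the mean of all tested compounds plus 3 SD, cutoff set per screening run, cut at about 7.5% in these data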;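 also: red hydrolysis product quenches plate fluorescence so inhibitors raise well fluorescence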
Mot1-301 SUMO – inhibitors of SUMOylation pathway: yeast Mot1-301 growth rescue. growth rescue, % at 18.8 µM. S. cerevisiae Mot1-301 growth rescue, ATP luminescence, 38.5C; percent above DMSO median, 100 means doubled. actives 1% (n = 320,000);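 active = every valid replicate shows activation above 250% relative to neutral control wells; inactive = the rest, any valid replicate at or below 250%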
PolyA inhibitor – blocks polyadenylation in yeast reporter cells. S. cerevisiae SKY197-pL101 polyadenylation reporter, beta-gal luminescence; efflux-impaired pdr1/pdr3 knockout yeast; score 100 = 6 SD above DMSO. activity score, % at 12 µM. actives 0.02% (n = 300,000). AID 1875;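 active = lowest replicate activity score at least 50, where 100 means six control SD above control mean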;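 also: yeast exposed to compound for 9 h at 30 °C; higher score means more reporter readthrough which indicates perturbed polyadenylation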
NLRP3 yeast inh – blocks the NALP3 inflammasome reconstituted in yeast; inhibition, % at 10 µM; Yeast reconstituted NLRP3/ASC/caspase-1, beta-gal luminescence, 24 h; AID 2825; actives 0.39% (n = 330,000);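 active = inhibition of 50% or more; inactive = inhibition below 50%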
IMP-1 inhibitor – blocks Pseudomonas aeruginosa IMP-1 metallo-beta-lactamase | purified IMP-1, nitrocefin hydrolysis, epi-absorbance fluorescence | inhibition, % at 5.6 µM | actives 0.45% (n = 290,000);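 active = inhibition above the mean plus 3 SD of all compounds in the same screening run, cut at about 4.5% in these data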
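System: purified IMP-1; amount: IMP-1 0.2 nM before substrate addition; compound: single dose, 5.6 µM; times: 25 °C, 15 min preincubation, 25 min reaction; signal: Epi-absorbance via hydrolysed-nitrocefin quenching of white-plate fluorescence, 480/530 nm, EDTA stop; benchmarks: DMSO with and without IMP-1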
NALP1 yeast inh – blocks the NALP1 inflammasome reconstituted in yeast. inhibition, % at 10 µM. actives 0.61% (n = 280,000). S. cerevisiae NALP1/ASC/caspase-1 growth, X-gal OD620, 72 h; in the data active = inhibition mostly above about 24%, no sharp cut-off; inactive = mostly below about 32%
Yeast Mot1 SUMO – yeast SUMO pathway inhibition in dose response | shares compounds with Mot1-301 SUMO | S. cerevisiae Mot1-301 galactose growth, ATP luminescence, 24 h; -100 = growth of slx-deleted rescue strain | growth activity, percent, % at 42 µM | 2,300 tested, under 10 active;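 active = Signal drops as the depositor expects, and the fitted half-maximal dose is no more than ten times the top valid tested dose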;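 also: more negative values mean stronger growth rescue toward the control strain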
Numbers stand for hits; - = inactive; ? = inconclusive; . = not tested or not shown; + = active, no number.

SMILES	VIM-2 inh	Mot1-301 SUMO	PolyA inhibitor	NLRP3 yeast inh	IMP-1 inhibitor	NALP1 yeast inh	Yeast Mot1 SUMO
Cc1cc(OC(C)C(=O)NCC2CCCO2)cc(C)c1Cl (stereo unspecified)	-	-	-	-	-	-	.
O=C(C1CCN(S(=O)(=O)N2CCC3(CC2)OCCO3)CC1)N1CCC(Cc2ccccc2)CC1	-	398	-	-	-	-	-
Cc1cc(=O)[nH]c2c3ccccc3nn12	-	-	-	-	-	-	.
CSCC[C@H](NC(=O)CC(C)(C)C)c1nc2ccccc2[nH]1	-	422	-	-	-	-	-
CC(C)C[C@H](NC(=O)[C@@H]1Cc2c([nH]c3ccccc23)C2c3ccccc3C(=O)N21)C(=O)NCC1CCCO1 (stereo partly specified)	-	-	-	-	-	-	.
CC1CCN(S(=O)(=O)c2ccc(NC(=O)c3cccs3)cc2)CC1	-	415	-	-	-	-	-
COc1ccc(S(=O)(=O)N2CCC(C(=O)Oc3cccc(C)c3)CC2)cc1OC	-	-	-	-	-	-	.
O=C(c1ccccn1)N1CCCC(N2CCN(Cc3ccc4c(c3)OCO4)CC2)C1 (stereo unspecified)	-	-	-	-	-	-	.
COc1cc(NC(=O)c2cc(Cl)ccc2Cl)ccc1-c1cc2ccccc2oc1=O	-	405.8	-	-	-	-	-
CCC(C)[C@H](NC(=O)Nc1ccc(S(N)(=O)=O)cc1)C(=O)OC (stereo partly specified)	-	743	-	-	-	.	-
Cc1c(N=Cc2cc(Br)cc(Br)c2O)cccc1C(=O)O	-	919.5	-	-	-	57.6	-
COc1ccc(-c2cc(C(F)(F)F)n3ncc(C(=O)O)c3n2)cc1OC	-	367	-	-	-	-	-
O=C(O)Cc1sc(Nc2ccccc2)nc1-c1cccs1	-	414.7	-	-	-	.	-
CC(=O)c1ccc(-c2ccccc2OC(F)(F)F)o1	-	-	-	-	-	-	.
COc1ccc(CN(CC(=O)NCC2CCCO2)C(=O)CNS(=O)(=O)c2ccc(C)cc2)cc1 (stereo unspecified)	-	-	-	-	-	-	.
CSc1nc(C)c(C(=O)Nc2ccccc2)c(-c2ccco2)c1C#N	-	-	-	-	-	.	.
C/C(=C\C(=O)N1CCc2ccccc21)C(=O)O	-	587	-	-	-	-	-
CN(C(=O)c1ccc(OC2CCN(CCc3ccccc3)CC2)cc1)C1CCCCC1	-	-	-	-	-	-	.
Cc1cc(-c2nnc3sc(C4CCCCC4)nn23)n[nH]1	-	690.8	-	-	-	-	-
COc1ccc(C(CNC(=O)COc2cc(C)c(Cl)c(C)c2)N2CCCCC2)cc1 (stereo unspecified)	-	.	-	-	-	-	.
CC(NC(=O)C1CCCN(S(=O)(=O)N2CCOCC2)C1)c1ccccc1 (stereo unspecified)	-	368.4	-	-	-	-	-
Cc1cc(C)cc(OCC(=O)Nc2ccncc2)c1	-	-	-	-	-	-	.
CN(C)CCCN(Cc1ccccc1)C(=S)Nc1ccc(F)c(Cl)c1	-	608	-	-	-	33	-
CCOc1ccccc1N(C(=O)c1snc(C(N)=O)c1N)C(CC)C(=O)NC1CCCC1 (stereo unspecified)	-	578	-	-	-	-	-
COc1ccc(C#Cc2ccc3c(=O)c4ccccc4n(C)c3c2)cc1	-	-	-	-	-	-	.
SMILES	VIM-2 inh	Mot1-301 SUMO	PolyA inhibitor	NLRP3 yeast inh	IMP-1 inhibitor	NALP1 yeast inh	Yeast Mot1 SUMO
Cc1ccc(NC(=O)Cn2nnc(C(=O)NCc3ccc4c(c3)OCO4)c2N)cc1	-	550	-	-	-	-	-
COCC(=O)n1nc(-c2ccccc2)nc1NCc1ccc(N(C)C)cc1	-	862	-	-	-	-	-
CCN(C(=O)c1ccc(S(=O)(=O)N2CCCC2)cc1)C1CCS(=O)(=O)C1 (stereo unspecified)	.	-	-	-	.	.	.
Cc1ccc(N(CC(=O)NC2CCCCC2)S(=O)(=O)c2c(C)noc2C)cc1	-	-	-	-	-	-	.
COc1ccc(-c2nc3c(c(SCC(=O)N4CCOCC4)n2)Cc2c(CO)cnc(C)c2O3)cc1	-	380.1	-	-	6.3	-	-
Cc1ccc(N(CC(=O)NC2CCCC2)C(=O)c2nsc(Cl)c2Cl)cc1	-	-	-	-	-	-	.
COc1ccc(NC(=O)c2ccc(S(=O)(=O)N(C)c3ccccc3)cc2)cn1	-	+	-	-	-	.	-
O=C(N/N=C/C=C\c1ccco1)c1ccccn1	-	-	-	-	-	-	.
O=C(Nc1ccc(Cl)cc1)OCc1cncs1	-	-	-	-	-	-	.
Nc1nc(SCc2nc3scc(-c4cccs4)c3c(=O)[nH]2)n[nH]1	-	+	-	-	-	-	-
Cc1cc2cc(C(c3nnnn3C(C)(C)C)N(Cc3ccco3)CC3CCCO3)c(=O)[nH]c2cc1C (stereo unspecified)	-	-	-	-	-	-	.
C=CCOc1ccc(/C=C/C(=O)OCC(=O)NCC(=O)Nc2c(C)cc(C)cc2C)cc1	.	-	-	-	.	.	.
CCN(CC)C(=O)Cn1cc(S(=O)(=O)CC(=O)NCCc2ccc(OC)c(OC)c2)c2ccccc21	-	384	-	-	-	-	-
Cc1cc(C)cc(-n2ncc3c2CCCC3NC(=O)c2cc(C)[nH]n2)c1 (stereo unspecified)	-	641	-	-	-	-	-
Cc1cc(C)nc(-n2nc(C)cc2NC(=O)CNCc2ccccc2)n1	-	+	?	-	-	.	-
O=C(Cn1c(CO)nc2ccccc21)Nc1ccc2c(c1)OCCCO2	.	-	.	-	.	.	.
CCOC(=O)C[C@H]1c2cc(F)ccc2S(=O)(=O)N1Cc1ccc(OC)cc1	.	-	-	-	.	.	.
CCOc1ccc(CN(C)C(C)C(=O)NCc2ccccc2)cc1 (stereo unspecified)	-	401	-	-	-	-	-
NC(=O)c1cccc2cc3ccccc3cc12	-	625	-	-	-	-	-
CC(C)CNc1cc(=O)n(C)c(=O)n1C	-	392	-	-	-	-	-
COc1ccc(OCC(O)CN2C(=O)NC(C)(C)C2=O)cc1 (stereo unspecified)	-	+	-	-	-	-	-
O=c1cc(CN2CCC(Cc3ccccc3)CC2)nc2sccn12	-	-	-	-	-	-	.
O=S(=O)(Nc1cccc(S(=O)(=O)N2CCCC2)c1)c1cccs1	.	-	.	-	.	.	.
O=C(CCNC(=O)c1ccc([N+](=O)[O-])cc1)Nc1cccc(S(=O)(=O)N2CCCCCC2)c1	.	-	.	-	.	.	.
